Assay results as given in the RNAGym collection of RNA variant scans (doi:10.1126/science.aae0568).
Variants at the floor of the assay were thinned out.

B1: tRNA (parent)
chain: GUUCCGUUGGCGUAAUGGUAACGCGUCUCCCUCCUAAGGAGAAGACUGCGGGUUCGAGUCCCGUACGGAACG

Variants of: B1
Experiment: yeast fitness relative to wild type (ratio to wild type); higher = fitter; tRNA-Arg(CCU), competitive growth, 37 C, YPD
Procedure, shortened: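 Variants of the tRNA-Arg(CCU) gene, chemically synthesised with a 3% per-site mutation rate at 69 sites, were placed at the native genomic locus in Saccharomyces cerevisiae. The pooled strains were competed in YPD at 37°C for 24 hours in six parallel replicates. Gene amplicons from the start population and from each end population were read by 100-nucleotide paired-end sequencing. Darwinian fitness relative to wild type came from changes in genotype frequencies; genotypes needed ≥ 100 starting reads, and estimates < 0.5 were set to 0.5.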

Row | Variant | yeast fitness
1 | GUUCCGUUGGCGUAAUGGUAACGCGUCUCCCUCCUAAGGAGAAGACUGCGGGUUCGAGUCCGGUGCGGAUCG [C62G A65G A70U] | ≤ 0.5
2 | GUUCCGUUGGCGUAAUGGUAACGCGUCUCCCUCCUAAGGAGAAGACUGCGGGUUCGAGUCCGGUUCGGUACG [C62G A65U A69U] | 0.535
3 | GUUCCGUUGGCGUAAUGGUAACGCGUCUCCCUCCUAAGGAGAAGACUGCGGGUUCGAGUCCGGUACGGGACG [C62G A69G] | 0.819
4 | GUUCCGUUGGCGUAAUGGUAACGCGUCUCCCUCCUAAGGAGAAGACUGCGGGUUCGAGUCCGGUACGGUACG [C62G A69U] | 0.839
5 | GUUCCGUUGGCGUAAUGGUAACGCGUCUCCCUCCUAAGGAGAAGACUGCGGGUUCGAGUCCGGUACGGACCG [C62G A70C] | 0.679
6 | GUUCCGUUGGCGUAAUGGUAACGCGUCUCCCUCCUAAGGAGAAGACUGCGGGUUCGAGUCCGGUAAGGAACG [C62G C66A] | ≤ 0.5
7 | GUUCCGUUGGCGUAAUGGUAACGCGUCUCCCUCCUAAGGAGAAGACUGCGGGUUCGAGUCCGGUAGGGAACG [C62G C66G] | 0.553
8 | GUUCCGUUGGCGUAAUGGUAACGCGUCUCCCUCCUAAGGAGAAGACUGCGGGUUCGAGUCCGCUACGGAACG [C62G G63C] | 0.588
9 | GUUCCGUUGGCGUAAUGGUAACGCGUCUCCCUCCUAAGGAGAAGACUGCGGGUUCGAGUCCGGUACGCAGCG [C62G G68C A70G] | ≤ 0.5
10 | GUUCCGUUGGCGUAAUGGUAACGCGUCUCCCUCCUAAGGAGAAGACUGCGGGUUCGAGUCCGGAACGGAACG [C62G U64A] | 0.695
11 | GUUCCGUUGGCGUAAUGGUAACGCGUCUCCCUCCUAAGGAGAAGACUGCGGGUUCGAGUCCGGCACGGAACG [C62G U64C] | 0.97
12 | GUUCCGUUGGCGUAAUGGUAACGCGUCUCCCUCCUAAGGAGAAGACUGCGGGUUCGAGUCCUGUUCGGAACG [C62U A65U] | 0.93
13 | GUUCCGUUGGCGUAAUGGUAACGCGUCUCCCUCCUAAGGAGAAGACUGCGGGUUCGAGUCCUGUUCGCAACG [C62U A65U G68C] | 0.602
14 | GUUCCGUUGGCGUAAUGGUAACGCGUCUCCCUCCUAAGGAGAAGACUGCGGGUUCGAGUCCUGUACGGGUCG [C62U A69G A70U] | 0.648
15 | GUUCCGUUGGCGUAAUGGUAACGCGUCUCCCUCCUAAGGAGAAGACUGCGGGUUCGAGUCCUGUACGGUACG [C62U A69U] | 0.955
16 | GUUCCGUUGGCGUAAUGGUAACGCGUCUCCCUCCUAAGGAGAAGACUGCGGGUUCGAGUCCUGUACGGAUCG [C62U A70U] | 0.996
17 | GUUCCGUUGGCGUAAUGGUAACGCGUCUCCCUCCUAAGGAGAAGACUGCGGGUUCGAGUCCUGUAAGGAACG [C62U C66A] | 0.686
18 | GUUCCGUUGGCGUAAUGGUAACGCGUCUCCCUCCUAAGGAGAAGACUGCGGGUUCGAGUCCUGUAGGGAACG [C62U C66G] | 0.731
19 | GUUCCGUUGGCGUAAUGGUAACGCGUCUCCCUCCUAAGGAGAAGACUGCGGGUUCGAGUCCUGUAGGGAGCG [C62U C66G A70G] | 0.574

Row | Variant | yeast fitness
20 | GUUCCGUUGGCGUAAUGGUAACGCGUCUCCCUCCUAAGGAGAAGACUGCGGGUUCGAGUCCUGUAUAGAACG [C62U C66U G67A] | 0.52
21 | GUUCCGUUGGCGUAAUGGUAACGCGUCUCCCUCCUAAGGAGAAGACUGCGGGUUCGAGUCCUAUACGGAACG [C62U G63A] | 0.719
22 | GUUCCGUUGGCGUAAUGGUAACGCGUCUCCCUCCUAAGGAGAAGACUGCGGGUUCGAGUCCUCUACGGAACG [C62U G63C] | 0.752
23 | GUUCCGUUGGCGUAAUGGUAACGCGUCUCCCUCCUAAGGAGAAGACUGCGGGUUCGAGUCCUCUACGGACCG [C62U G63C A70C] | ≤ 0.5
24 | GUUCCGUUGGCGUAAUGGUAACGCGUCUCCCUCCUAAGGAGAAGACUGCGGGUUCGAGUCCUGUACGAAACG [C62U G68A] | 0.838
25 | GUUCCGUUGGCGUAAUGGUAACGCGUCUCCCUCCUAAGGAGAAGACUGCGGGUUCGAGUCCUGUACGCGACG [C62U G68C A69G] | 0.567
26 | GUUCCGUUGGCGUAAUGGUAACGCGUCUCCCUCCUAAGGAGAAGACUGCGGGUUCGAGUCCUGAACGGAACG [C62U U64A] | 0.735
27 | GUUCCGUUGGCGUAAUGGUAACGCGUCUCCCUCCUAAGGAGAAGACUGCGGGUUCGAGUCCCAUACGGAACG [G63A] | 0.853
28 | GUUCCGUUGGCGUAAUGGUAACGCGUCUCCCUCCUAAGGAGAAGACUGCGGGUUCGAGUCCCAUCCGGAACG [G63A A65C] | 0.942
29 | GUUCCGUUGGCGUAAUGGUAACGCGUCUCCCUCCUAAGGAGAAGACUGCGGGUUCGAGUCCCAUACGGUACG [G63A A69U] | 0.856
30 | GUUCCGUUGGCGUAAUGGUAACGCGUCUCCCUCCUAAGGAGAAGACUGCGGGUUCGAGUCCCAUAGGGAACG [G63A C66G] | 0.678
31 | GUUCCGUUGGCGUAAUGGUAACGCGUCUCCCUCCUAAGGAGAAGACUGCGGGUUCGAGUCCCAUACAGGACG [G63A G67A A69G] | ≤ 0.5
32 | GUUCCGUUGGCGUAAUGGUAACGCGUCUCCCUCCUAAGGAGAAGACUGCGGGUUCGAGUCCCAUACCGAACG [G63A G67C] | 0.707
33 | GUUCCGUUGGCGUAAUGGUAACGCGUCUCCCUCCUAAGGAGAAGACUGCGGGUUCGAGUCCCAAACGGAACG [G63A U64A] | 0.864
34 | GUUCCGUUGGCGUAAUGGUAACGCGUCUCCCUCCUAAGGAGAAGACUGCGGGUUCGAGUCCCCUACGGAACG [G63C] | 0.812
35 | GUUCCGUUGGCGUAAUGGUAACGCGUCUCCCUCCUAAGGAGAAGACUGCGGGUUCGAGUCCCCUUCGGAACG [G63C A65U] | 0.735
36 | GUUCCGUUGGCGUAAUGGUAACGCGUCUCCCUCCUAAGGAGAAGACUGCGGGUUCGAGUCCCCUUCGGAUCG [G63C A65U A70U] | 0.558
37 | GUUCCGUUGGCGUAAUGGUAACGCGUCUCCCUCCUAAGGAGAAGACUGCGGGUUCGAGUCCCCUACGGCACG [G63C A69C] | 0.629
38 | GUUCCGUUGGCGUAAUGGUAACGCGUCUCCCUCCUAAGGAGAAGACUGCGGGUUCGAGUCCCCUACGGUACG [G63C A69U] | 0.709
